Activity calls are given as the source filed them.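 The calls were made as follows: active = relative activity ratio above 1.25 at every tested dose; inactive = the rest.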

Consider two molecules from PubChem BioAssay AID624314 (The Scripps Research Institute Molecular Screening Center, 2012).

The test relates to HEK293 3B-HSD promoter CAT reporter, ELISA absorbance. Kind of test: CAT reporter under 3B-HSD promoter control – cell-based, absorbance, counter-screen for DAX1 (NR0B1) inhibitor project, late-stage follow-up (AID 624314). As to conditions: at 100 µM (top of the series). The essentials: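 Schedule: compound exposure 16 h at 37 °C; Assay system: HEK293 cells transfected with full-length DAX-1, SF-1, HSD3B2-promoter CAT reporter; Replicates: triplicate testing per concentration; Dosing: three-point twofold dilution series, nominal top 100 µM; Measured by: CAT EIA absorbance; Evaluation: CAT signal relative to DMSO-treated wells.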
For orientation: The purpose of a counterscreen is to sort out artefacts and off-target activity.

For the molecule `Cn1c(=O)n(C)c2cc(C(=O)Nc3ccc4c(c3)OCCO4)ccc21`, the relative activity ratio is 0.26 (inactive).
Next, `Cn1c(=O)n(C)c2cc(C(=O)Nc3ccc4c(c3)OCO4)ccc21`: 0.34 (inactive).
